# Most compounds without a hit are left out; they make up all but 2.9% or so of the library.
# GalR3 antagonist: GalR3 antagonists in HEK293 cells, primary screen, cell-based, fluorescence readout. Galanin receptor type 3 (Homo sapiens), O60755. HEK293 GalR3-CNG cAMP membrane potential fluorescence; galR3 body fused to GalR1 C-terminus. inhibition, % at 3 µM. 360,000 tested, 0.44% active. AID 651719, 2012;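 active = inhibition above the screen-wide average plus 3 SD, cut at about 13% in these data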;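 note: forskolin and galanin both at EC90 stimulate the cells; cAMP rise reported by CNG channel membrane potential dye signal; 0% = forskolin plus galanin with DMSO and 100% = forskolin alone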
# Target sequence (O60755 1-299 limits assumed): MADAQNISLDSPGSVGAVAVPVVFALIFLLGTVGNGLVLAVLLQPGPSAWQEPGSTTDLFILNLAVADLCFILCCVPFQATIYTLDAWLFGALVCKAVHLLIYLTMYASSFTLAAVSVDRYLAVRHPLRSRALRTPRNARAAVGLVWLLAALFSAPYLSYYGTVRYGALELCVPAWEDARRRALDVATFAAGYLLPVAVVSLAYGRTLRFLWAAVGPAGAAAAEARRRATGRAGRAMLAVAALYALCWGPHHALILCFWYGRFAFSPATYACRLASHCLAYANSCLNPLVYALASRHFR
# Calb FLC: C. albicans growth inhibition with fluconazole, primary screen, CaCi-2 strain, Alamar Blue fluorescence | 300,000 tested, 0.57% active | C. albicans CaCi-2 + fluconazole, 48 h | growth inhibition, % (concentration not given with the values);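 active = growth inhibition above about 58% in most replicates, limit read from the data, passing the limit was not always enough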;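 note: all wells also contain fluconazole at 8 µg/ml as a sub-toxic cotreatment; 0% = median of DMSO wells and 100% = median of geldanamycin control wells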
# TAG inh: inhibitors of triacylglycerol accumulation, primary screen, cell-based, uHTS, fluorescence, H9c2. H9c2 cells, Nile Red lipid (TAG) fluorescence; cells loaded with 200 µM oleic acid. inhibition, % at 12.5 µM. 230,000 tested, 0.66% active. AID 651582, 2012;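 active = pattern-corrected inhibition of lipid staining of at least 50% with the nuclear-stain viability signal not falling by more than 50%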;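 note: 0% = DMSO wells and 100% = triacsin C control wells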
# Efflux pump inh: inhibitors of Candida efflux pumps in yeast, primary screen, S. cerevisiae, Nile Red, multiplex; S. cerevisiae Candida pump triplex; AID 485275, 2010; inhibition, % at 10 µM; 330,000 tested, 0.44% active;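 active = plate passing quality check with inhibition over a set limit, or well fluorescence over plate mean plus 4 SD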;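 note: Nile Red retained in pooled yeast measured as flow cytometry median fluorescence; 0% = buffer negative control and 100% = Enniatin B positive control; higher means more Nile Red kept so more efflux inhibition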
# MC4R antagonist: MC4R antagonists of cAMP signaling, primary screen, cell-based, TR-FRET, antagonist arm of biased-ligand search. Melanocortin receptor 4 (Homo sapiens), P32245. MC4R-expressing cells, MTII-stimulated cAMP, LANCE TR-FRET. inhibition, % at 6.5 µM. 360,000 tested, 0.48% active;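 active = inhibition above its plate's cutoff, the mean of tested wells on that plate plus 3 SD, cut at about 29% in these data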;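 note: 0% = Melanotan II alone and 100% = Melanotan II plus saturating MCL0020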
# Target sequence (P32245 whole entry, looked up): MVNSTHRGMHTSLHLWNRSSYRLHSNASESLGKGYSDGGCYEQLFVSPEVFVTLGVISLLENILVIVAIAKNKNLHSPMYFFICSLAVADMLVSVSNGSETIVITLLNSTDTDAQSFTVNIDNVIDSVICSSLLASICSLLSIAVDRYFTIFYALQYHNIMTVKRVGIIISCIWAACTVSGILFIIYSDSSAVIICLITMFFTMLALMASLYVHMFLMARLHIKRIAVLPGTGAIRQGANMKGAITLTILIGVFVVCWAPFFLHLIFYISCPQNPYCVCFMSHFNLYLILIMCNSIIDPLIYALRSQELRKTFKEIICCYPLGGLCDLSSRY
#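 Assay system: U2OS cells stably expressing human melanocortin 4 receptor (MC4R) / Dosing: 6.5 µM / Timing: compound 30 min, challenge 1 h, detection 1 h / Measured by: Eu-cAMP/anti-cAMP TR-FRET, emission 671 nm / Replicates: singlicate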
# MC4R ag barr: MC4R agonists recruiting beta-arrestin, primary screen, cell-based, luminescence, agonist arm of biased-ligand search; Melanocortin receptor 4 (Homo sapiens), P32245; U2OS MC4R beta-arrestin complementation; percent of melanotan II response, DMSO zero; 360,000 tested, 0.98% active; activation, % at 8.9 µM;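 active = activation above a per-plate cutoff, the mean activation of sample wells on that plate plus 3 SD, cut at about 8% in these data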
# cAMP nonselect: nonselective cAMP signaling inhibitors, parental cells, counter-screen for MC4R biased antagonist project, cell-based, TR-FRET, U2OS, forskolin, triplicate. shares compounds with MC4R antagonist. inhibition, % at 6.5 µM. 1,600 tested, 26% active. LANCE TR-FRET;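 active = mean inhibition over triplicates above the low-control well mean plus 3 SD, set per campaign, cut at about 13% in these data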;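 note: signal is single emission at 671 nm which falls as cellular cAMP rises; 0% = forskolin-stimulated wells and 100% = buffer without forskolin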
# MC4R antag conf: MC4R cAMP antagonists, retest, confirmation, cell-based, TR-FRET. shares compounds with MC4R antagonist. 1,600 tested, 27% active. MC4R-expressing cells, MTII-stimulated cAMP. inhibition, % at 6.5 µM; in the data active = inhibition above about 29%;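 note: 0% = agonist stimulated wells alone and 100% = agonist stimulated wells plus saturating reference antagonist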
# MC4R barr conf: MC4R beta-arrestin agonists, retest, confirmation, cell-based, luminescence, U2OS | shares compounds with MC4R ag barr | U2OS MC4R beta-arrestin recruitment; scaled DMSO 0%, Melanotan II 100% | activation, % at 8.9 µM | 2,400 tested, 31% active | AID 602192, 2012;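 active = mean activation across replicates above the hit cutoff set in the earlier primary screen, cut at about 8% in these data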
# MOR-DOR barr ag: agonists of MOR-DOR heterodimerization, counter-screen for MC4R biased agonist project, cell-based, luminescence | U2OS PathHunter beta-arrestin, beta-gal luminescence; percent of deltorphin B response, DMSO zero | 2,400 tested, 5.8% active | activation, % at 9.2 µM | shares compounds with MC4R ag barr;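 active = mean activation across replicates exceeds the hit threshold derived in the earlier primary screen, cut at about 18% in these data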;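 note: 100% = deltorphin B at 0.9 µM final and 0% = DMSO alone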
# TAG conf: triacylglycerol accumulation inhibitors, retest, confirmation, cell-based, single concentration, Nile Red fluorescence, H9c2 | shares compounds with TAG inh | H9c2 lipid accumulation; cells loaded with 200 µM oleic acid | inhibition, % at 12.5 µM | 990 tested, 71% active | AID 651629, 2012;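 active = mean inhibition across replicates of 40% or more; inactive = mean inhibition below 40%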;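 note: plate controls were DMSO only wells for no effect and Triacsin C treated wells for full effect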
# GalR3 conf: GalR3 antagonist hit confirmation, cell-based, fluorescence, triplicate | shares compounds with GalR3 antagonist | HEK293 GalR3 CNG cAMP biosensor, membrane potential fluorescence; galR3 fused to GalR1 carboxy tail; challenged with forskolin and galanin at EC90 | inhibition, % at 3 µM | 1,600 tested, 59% active;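 active = inhibition above the primary screen's cutoff, the mean inhibition of all screened compounds plus 3 SD, cut at about 13% in these data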;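 note: 0% = forskolin plus galanin and 100% = forskolin alone with DMSO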
# CNG parental: nonspecific cAMP agonists in parental HEK-CNG cells, counter-screen for GalR3 antagonist project, cell-based, fluorescence, high throughput; shares compounds with GalR3 antagonist; HEK293-CNG parental cells, cAMP membrane potential fluorescence; normalised: DMSO wells 0%, forskolin wells 100%; activation, % at 3 µM; 1,600 tested, 10% active; AID 652268, 2013; in the data active = activation above about 1.3%
# The depositor's hits bear a star; . = no result shown; ! = repeats disagree.
SMILES,GalR3 antagonist,Calb FLC,TAG inh,Efflux pump inh,MC4R antagonist,MC4R ag barr,cAMP nonselect,MC4R antag conf,others
CCN(CC)S(=O)(=O)c1ccc(C(=O)Nc2cc(C)cc(C)c2)cc1,-8,-10,27,0,3,0,.,.,
Oc1ccc(C(c2nnnn2CCc2ccccc2)N2CCN(c3nc4ccccc4s3)CC2)cc1 (stereo not given),23*,21,10,0,31*,-1,2,13,GalR3 conf=1;CNG parental=-1
COc1ccc(N2CCN(C(=O)CCCCCn3c(=S)[nH]c4ccc(N5CCOCC5)cc4c3=O)CC2)cc1,-4,.,-21,.,18,-3,.,.,
CC1(C(=O)NCc2ccco2)Cc2c(-c3ccc(C(N)=O)cc3)ccnc2O1 (stereo not given),-8,.,41,.,-6,0,.,.,
O=C(c1cc(C2CCCCN2C(=O)CCCc2ccccc2)on1)N1CCOCC1 (stereo not given),-3,.,-5,.,2,-1,.,.,
COc1ccc(-c2cc(C(=O)Nc3cc(OC)cc(C(=O)Nc4cccc(C(F)(F)F)c4)c3)[nH]n2)cc1,-7,-1,84*,0,31*!,7,6,19,TAG conf=77*
COc1cc(/C=C2\SC(=S)N(NC(=O)c3ccc(O)cc3)C2=O)ccc1O,-11,-5,.,1,0,-4,.,.,
Cc1nn(-c2cccc(Cl)c2)c2nc(-c3ccncc3)cc(C(=O)N3CCOCC3)c12,-6,21,53*,0,34*,7,0,17,TAG conf=53*
COc1cc(NC(=O)c2cc3cccc(OC)c3o2)cc(C(=O)Nc2cccc(C(F)(F)F)c2)c1,-3,-3,55*,0,33*,0,0,-3,TAG conf=69*
O=C(CN1CCN(Cc2ccccc2F)C1=O)NC1CCCC1,13*,-6,8,0,29*,0,-1,-5,GalR3 conf=4;CNG parental=0
CCCCCn1cc(CCC(=O)Nc2ccc(Oc3cccnc3)cc2)c2ccccc21,-5,.,.,.,.,.,.,.,
Cc1ccc(N2C(=O)c3cccc([N+](=O)[O-])c3C2=O)cc1C,0,0,8,0,42*,-1,23*,45*,
Cc1cc(C#N)c(C)c(SCc2[nH]nc3c2C(c2ccccc2)C(C#N)=C(N)O3)n1 (stereo not given),27*,3,.,0,31*,1,4,-6,GalR3 conf=12;CNG parental=1
NC(=O)c1ncn([C@@H]2O[C@H](C(=O)Nc3ccc(Oc4ccccc4)nc3)[C@@H](O)[C@H]2O)n1,-3,.,.,.,.,.,.,.,
Cc1ccc(NC(=O)c2sc3ncn(CC(=O)N4CCN(c5ccccn5)CC4)c(=O)c3c2C)cc1,-5,.,-13,.,-1,-1,.,.,
CC(C)N1CCC1(C)C(=O)Nc1cccc(C#N)c1 (stereo not given),-5,.,0,.,5,-2,.,.,
COC(=O)[C@]12CCCCC=C1N(Cc1ccc3c(c1)OCO3)C(=O)[C@H](CC(=O)NCc1ccc(OC)c(OC)c1)C2,4,.,.,.,.,.,.,.,
COc1cc(C(=S)N2CCOCC2)ccc1OS(=O)(=O)c1ccccc1[N+](=O)[O-],-4,-3,3,0,33*,-1,-1,-5,
O=C1c2cc([N+](=O)[O-])ccc2-c2cc(Br)c(N=C(NO)C(F)(F)F)cc21,-3,.,-3,.,35*,14*,-3,-4,MC4R barr conf=13*;MOR-DOR barr ag=6
Cc1ccc(-c2nn(-c3ccccc3)cc2NC(=O)CCl)cc1,-3,-26,51*,0,37*,2,10,41*,TAG conf=80*
CCCCNc1c(-c2cccc(-c3cc(C(C)=O)cs3)c2)nc2ccc(C)cn12,-2,1,3,0,50*,19*,9,19,MC4R barr conf=24*;MOR-DOR barr ag=7
C[C@H](O)C#Cc1ccc2c(c1)O[C@@H](CN(C)Cc1ccc(-c3ccccc3)cc1)[C@H](C)CN([C@@H](C)CO)S2(=O)=O,-8,.,64*,.,39*,-3,5,29*,TAG conf=66*
NS(=O)(=O)c1ccc(O)c(NC(=O)c2ccc([N+](=O)[O-])cc2)c1,20*,6,-6,0,29*,-1,-6,-9,GalR3 conf=4;CNG parental=0
COc1cc(-c2cc(C(=O)Nc3ccc(C)c(S(=O)(=O)N4CCOCC4)c3)c3ccccc3n2)cc(OC)c1OC,1,.,19,0,32*,0,4,13,
CCCCOP(=O)(c1ccc(N(C)C)cc1)C(O)c1ccc(OC)cc1 (stereo not given),-10,7,.,0,10,-3,.,.,
Cc1cccc(NC(=O)C2CC(=O)OC23CCCCC3)c1 (stereo not given),-6,5,8,0,1,0,.,.,
